From PubChem
Jurkat NFkB inh – inhibitors of induced NF-kB luciferase reporter, primary screen, TCR NF-kB activation inhibitor project, cell-based, luminescence, uHTS | Jurkat, PMA/ionomycin-induced NF-kB luciferase reporter | inhibition, % at 4 µM | 330,000 tested, 0.53% active; in the data active = inhibition above about 50%
CHOP UPR activ – activators of apoptotic CHOP UPR arm, primary screen, cell-based, CHO-CHOP luciferase reporter, luminescence, uHTS | UPR activation; percent of tunicamycin response over DMSO baseline | activation, % at 10 µM | 330,000 tested, 0.34% active;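 active = at 10 µM dose, activation of 40% or more, normalized to positive control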;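 note: 100% = tunicamycin at 10 µg/mL and 0% = DMSO alone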
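System: CHO-CHOP luciferase reporter cell line | Buffer or medium: F12 medium containing 10% fetal bovine serum | Doses: One dose, 10 µM in 0.5% DMSO | Times: 6 h compound exposure at 37 °C after overnight seeding | Signal: Luciferase luminescence | Read-out: % activation vs tunicamycin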
CHOP inh – inhibitors of CHOP promoter induction, primary screen, cell-based, unfolded protein response, luciferase reporter. inhibition, % at 10 µM. 220,000 tested, 3.8% active. CHO-K1 CHOP-promoter luciferase, tunicamycin-induced, 15-18 h;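 active = compounds that reduced the stress-induced luciferase reporter signal by more than about 70% of percent inhibition, limit read from the data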;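 note: 0% = tunicamycin plus vehicle and 100% = wells without tunicamycin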
UPR XBP1 act – activators of adaptive XBP1 UPR arm, primary screen, cell-based, CHO-XBP1 luciferase reporter, luminescence, uHTS; IRE1-XBP1 UPR activation; percent of tunicamycin response, DMSO as zero; activation, % at 20 µM; 330,000 tested, 0.33% active;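 active = versus positive control, 20 µM dose yields 30% or more activation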;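 note: 100% = tunicamycin at 10 µg/mL and 0% = DMSO only wells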
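assay system = CHO-XBP1 luciferase reporter cells | amount = 1000 cells/well | buffer or medium = F12 plus 10% FBS | compound dosing = single point, 20 µM final compound, 1% DMSO | incubation = 16-18 h cell attachment at 37 °C, then 6 h compound exposure | detection = Steady-Glo luminescence read | controls = tunicamycin 10 µg/mL and vehicle-only wells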
Gli-Sufu block – Gli-Sufu pathway antagonists, primary screen, luciferase luminescence, Sufu-KO-LIGHT cells, uHTS; inhibition, % at 5 µM; Sufu-KO-LIGHT fibroblasts, Gli luciferase reporter luminescence; 340,000 tested, 0.74% active;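 active = inhibition above about 55%, limit read from the data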;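 note: 0% = DMSO-treated cells and 100% = wells with medium but no cells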
697 NFkB inh – inhibitors of PMA/ionomycin-induced NF-kB reporter, 697 cells, primary screen, B-cell NF-kB inhibitor project, cell-based, luminescence, uHTS | 330,000 tested, 0.33% active | 697 B-cell NF-kB luciferase reporter, 16 h | AID 435022, 2010 | inhibition, % at 4 µM; in the data active = inhibition above about 35%
Gli-Sufu confirm – Gli-SUFU pathway antagonists, confirmation, single concentration, luciferase luminescence, Sufu-KO-LIGHT cells; Gli luciferase reporter; shares compounds with Gli-Sufu block; inhibition, % at 5 µM; 2,500 tested, 40% active;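 active = mean inhibition at 5 µM reaching about 45%, limit read from the data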;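 note: plate controls were DMSO-treated cells for no effect and wells lacking cells for full effect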
SufuKO cytotox – cytotoxicity in Sufu-KO-LIGHT cells, confirmation, cytotoxicity control for Gli-SUFU antagonist project, cell-based, ATP luminescence, single concentration | shares compounds with Gli-Sufu block | cytotoxicity, % at 5 µM | 2,500 tested, 32% active;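 active = mean cytotoxicity at 5 µM above about 25%, limit read from the data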;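 note: cells exposed to compound overnight for roughly 16 to 18 hours; plate controls were DMSO wells with cells for no effect and medium without cells for full effect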
Wnt3a cs – Wnt3a reporter signal inhibition, confirmation, counter-screen for Gli-SUFU antagonist project, Wnt-LIGHT cells, luminescence, single concentration | Wnt3a-driven luciferase reporter | AID 651995, 2013 | shares compounds with Gli-Sufu block | inhibition, % at 6.25 µM | 2,500 tested, 20% active;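 active = mean inhibition above about 25%, limit read from the data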
Starred values were filed as active, the others as inactive. In the library only some 3.9% were active in any assay of this set; here they are far more common.

What do the screens show for `CC(C)c1ccc(NC(=O)CN2C(=O)NC3(CCCCCCC3)C2=O)cc1`?
Jurkat NFkB inh: 19; CHOP UPR activ: 0; UPR XBP1 act: 4; Gli-Sufu block: 4; 697 NFkB inh: -18

What do the screens show for `COc1ccccc1CNC(=O)C(=O)NCCC1CCCCN1S(=O)(=O)c1ccc(C)cc1` (stereo not drawn)?
Jurkat NFkB inh: 0; CHOP UPR activ: 0; UPR XBP1 act: -3; Gli-Sufu block: 54; 697 NFkB inh: -20; Gli-Sufu confirm: 20; SufuKO cytotox: 11; Wnt3a cs: -35

How did COc1ccc(N2CCN(S(=O)(=O)c3ccc(OC)c(C(=O)N4CCCC4)c3)CC2)cc1 do in these assays?
Jurkat NFkB inh: 0; CHOP UPR activ: 0; UPR XBP1 act: -3; Gli-Sufu block: 70*; 697 NFkB inh: 8; Gli-Sufu confirm: 10; SufuKO cytotox: 16; Wnt3a cs: -23

Results for Cc1nc([N+](=O)[O-])cn1CC(=O)c1ccc(Cl)cc1 ?
Jurkat NFkB inh: -4; CHOP UPR activ: 4; UPR XBP1 act: -5; Gli-Sufu block: -3; 697 NFkB inh: 5

What do the screens show for `COc1ccc(C2CC(c3cccs3)=NN2C(=O)CSc2nc(=O)n3ccccc3n2)cc1` (stereo not drawn)?
Jurkat NFkB inh: -9; CHOP UPR activ: -1; UPR XBP1 act: 2; Gli-Sufu block: 80*; 697 NFkB inh: -45; Gli-Sufu confirm: 29; SufuKO cytotox: 26*; Wnt3a cs: 67*

Results for Clc1ccc(-c2c[n+](Cc3cccc(Cl)c3)c3n2CCC3)cc1 ?
Jurkat NFkB inh: 3; CHOP UPR activ: -1; CHOP inh: 13; UPR XBP1 act: -1; Gli-Sufu block: 54; 697 NFkB inh: -5; Gli-Sufu confirm: 51*; SufuKO cytotox: 29*; Wnt3a cs: -26

How did COc1ccc(NC(=O)c2cccc(N3C(=O)C4C5C=CC(C6CC56)C4C3=O)c2)c(OC)c1 (stereo not drawn) do in these assays?
Jurkat NFkB inh: 3; CHOP UPR activ: 0; UPR XBP1 act: 1; Gli-Sufu block: 56*; 697 NFkB inh: -24; Gli-Sufu confirm: 29; SufuKO cytotox: -3; Wnt3a cs: 9

How did O=C(O)c1ccccc1N/N=C/C1=C(N2CCOCC2)C(=C\c2ccccc2)/CC1 do in these assays?
Jurkat NFkB inh: -4; CHOP UPR activ: 3; CHOP inh: 17; UPR XBP1 act: 1; Gli-Sufu block: -4; 697 NFkB inh: 9

What do the screens show for `CN1/C(=C/C(=O)CSc2ccccc2C(=O)O)C(C)(C)c2ccccc21`?
Jurkat NFkB inh: 7; CHOP UPR activ: -1; CHOP inh: 1; UPR XBP1 act: -2; Gli-Sufu block: 34; 697 NFkB inh: 7

How did CCn1c(COc2ccc3c(c2)OCO3)nnc1SCC(=O)c1ccccc1 do in these assays?
Jurkat NFkB inh: 4; CHOP UPR activ: 1; CHOP inh: 32; UPR XBP1 act: 0; Gli-Sufu block: 67*; 697 NFkB inh: 4; Gli-Sufu confirm: 10; SufuKO cytotox: 7; Wnt3a cs: -32

Results for O=C(O)C1CC=CCC1C(=O)NCc1ccc(Cl)c(Cl)c1 (stereo not drawn) ?
Jurkat NFkB inh: -9; CHOP UPR activ: 0; UPR XBP1 act: -2; Gli-Sufu block: 2; 697 NFkB inh: -4

Results for CN(C(=O)c1cccc(NC(=O)Cc2ccc(NC(=O)C3CCCN(C(=O)c4ccccc4)C3)cc2)c1)C1CCCC1 (stereo not drawn) ?
Gli-Sufu block: -35
